Out of some 2,500 compounds screened, about 1,200 (48%) were called active.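 Rule for the calls: active = mean activation above the low control average plus 3 SD, as set in the primary screen (cut at about 12% in these data); inactive = the rest.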 So high a share suggests a set chosen from earlier hits. The list shows a part of the results.

This test concerns the target Troponin I, cardiac muscle (Homo sapiens) + Troponin T, cardiac muscle (Homo sapiens) + Troponin C, slow skeletal and cardiac muscles (Homo sapiens) (UniProt P19429+P45379+P63316). The test is described as follows: cardiac RTF calcium sensitivity activators, confirmation, biochemical, IANBD-TnC fluorescence, triplicate (AID 504383).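 Note: 0% = DMSO at 0.472 mM calcium and 100% = DMSO at 2.9 mM calcium.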 The following applies: IANBD-labeled cardiac RTF, Ca2+ sensitivity fluorescence; at 7.2 µM; stronger effect = higher value; scaled from EC20 to saturating calcium; tested at EC20 calcium, 0.472 mM. The method in brief:
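Material: labelled regulated thin filaments; Reagent: 0.472 mM calcium; Incubation: 15 min compound incubation with filaments at 25 °C; Detection: filament fluorescence intensity; Evaluation: fluorescence increase normalised to calcium controls; Benchmarks: low control EC20 calcium, high control EC100 calcium.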
Take `C=CC[C@@H](CC(=O)N(CCO)Cc1ccccc1)C(=O)N[C@@H](COC(=O)[C@@H](CC=C)Cc1ccc(F)cc1)Cc1ccccc1`: the activation is 0.1% (inactive). The value for `Oc1ccccc1C=NN=Cc1c(O)ccc2ccccc12` was 6.43% (inactive). The value for `CC(OC(=O)/C(C#N)=C/c1ccc(N(C)C)cc1)C(=O)N(C)Cc1ccccc1` (stereo unspecified) was 18.4% (active); that for `CSC(=NCc1ccco1)NC#N` was 5.56% (inactive); that for `COc1ccc(C)cc1NC(=O)C12CCC(C)(C(=O)O1)C2(C)C` (stereo unspecified) was 26.8% (active). The same measure for `CCN(CC)c1ccc(/C=C2\C(=O)c3ccc(C(=O)O)cc3C2=O)cc1`: 28.1% (active); for `CCOC(=O)c1c(C#N)c(SCC(=O)Nc2ccc(OC)cc2)nc2c1CN(CC)CC2`: 78.6% (active).

On to `Cn1nc(-c2ccccc2)c2nc3ccccc3nc21`, for which the activation is 8.34% (inactive). The value for `O=C(NCc1cccc(F)c1)c1cccc2c1C(=O)c1ccc(N3CCCC3)cc1S2(=O)=O` was 8.28% (inactive). The value for `O=C(Nc1ccc(Br)cc1)c1ccc(Br)c(S(=O)(=O)Nc2cccnc2)c1` was 22.2% (active). Consider `CN(C)CCNc1ccc2ncn3c4ccc(O)cc4c(=O)c1c23`, for which the activation is 11.4% (inactive). The same measure for `C=CCN(C(=O)CNS(=O)(=O)c1ccccc1)C(C(=O)NCCOC)c1ccncc1` (stereo unspecified): 16.9% (active); for `CCOc1ccccc1N1CCN(CC(=O)c2c(N)n(C)c(=O)n(C)c2=O)CC1`: 14.9% (active); for `COc1cc(/C=C(\C#N)C(=O)c2c[nH]c3ccccc23)cc(OC)c1O`: 5.75% (inactive). The same measure for `Cn1c(CCNC(=O)c2ccco2)nc2ccccc21`: 919% (active); for `CN(CC(=O)N1CCN(c2ncccn2)CC1)S(=O)(=O)c1ccc(Cl)cc1`: 4.61% (inactive). Regarding `C=CCNc1nnc(SCC(=O)N2CCC(C(N)=O)CC2)s1`, the activation was 15.8% (active). As for `C/C(=C\C=C(C#N)C#N)c1cc(C#N)c(N)o1`, the activation is 16.3% (active).

In the case of `O=C(Nc1ccc(F)cc1F)c1ccc(COc2c(F)c(F)cc(F)c2F)o1`, the activation is 4.6% (inactive). The same measure for `CC1=NN(C(=O)c2ccccc2-n2cccc2)C(O)(C(F)(F)F)C1` (stereo unspecified): 15.7% (active). The same measure for `O=C(NCC1CC1)Nc1cccc(Cl)c1`: 2.84% (inactive); for `C#CCN1C(=O)S/C(=C/C=C/c2ccc(N(C)C)cc2)C1=O`: 9.72% (inactive). As for `CCc1ccc(C(=O)Nc2cccnc2Oc2ccc(Cl)cc2)cc1`, the activation was 22% (active). The value for `Cc1cc(=O)oc(C)c1C(=O)Nc1ccc2ncccc2c1` was 6.03% (inactive); that for `CC1(C)CC(=O)C(CC2CCCCC2=O)C(=O)C1` (stereo unspecified) was 15.2% (active); that for `COc1ccc(/C=C/C(=O)NC(=S)Nc2ccc(C(=O)O)cc2)cc1` was 55.3% (active).

For the molecule `Cc1ccc(S(=O)(=O)c2cc(C#N)c(=O)[nH]c2N)cc1`, the activation is 23.8% (active). For `Cc1ccccc1-n1c(=O)n(CCc2ccccc2)c(=O)c2[nH]cnc21`, the activation is 8.97% (inactive). The value for `CN(C)C=Nc1c(Br)cc(Br)c2nonc12` was 31.3% (active); that for `O=C(COC(=O)c1cc(-c2cccc3ccccc23)nc2ccccc12)NC1CCS(=O)(=O)C1` (stereo unspecified) was 13.5% (active).

Turning to `COc1cc(/C=C/C=C2/CC/C(=C/C=C/c3ccc(O)c(OC)c3)C2=O)ccc1O`, the activation is 19.4% (active). The same measure for `COc1cc(N2CCCC2)c(OC)cc1/C=C(/C#N)c1cccc(Br)c1`: 8.22% (inactive). The value for `CC(C)CCNC(=O)c1ccc2c(SCC(=O)O)c3c(nc2c1)CCC3` was 35.4% (active); that for `O=C(O)c1ccccc1C1=Nc2ccc(O)cc2Oc2cc(O)ccc21` was 5.85% (inactive). The same measure for `COc1ccc(NC(=O)c2cc(C)on2)cc1OC`: 6.63% (inactive); for `COCCn1c(-c2ccc(C)cc2)nc2oc3cc(OC)ccc3c(=O)c2c1=O`: 10.7% (inactive). In the case of `O=C1S/C(=C\c2ccc(N3CCOCC3)o2)C(=O)N1c1ccccc1`, the activation is 62.9% (active). The value for `COc1cc(/C=C(\C#N)c2nc3ccccc3[nH]2)ccc1O` was 6.21% (inactive); that for `c1ccc2c(c1)CCCN2Cc1nnnn1CC1CCCO1` (stereo unspecified) was 7.11% (inactive). For `O=C1c2cccc3cccc(c23)C(=O)N1CC1CCN(S(=O)(=O)c2ccc(F)cc2)CC1`, the activation was 134% (active). The value for `COC(=O)C(C)n1cnc2c(nnn2Cc2ccc(Cl)cc2)c1=O` (stereo unspecified) was 12.4% (active); that for `C=CCNc1nc2c(c(=O)[nH]c(=O)n2C)n1CCCc1ccccc1` was 9.95% (inactive). `COc1cc(OC)c(NC(=O)c2cc3ccccc3cc2O)cc1Cl`: the activation was 12.7% (active). The value for `O=C1CCC[C@@H]2Cc3nc4ccc(O)cc4cc3[C@@H]3CCN1[C@H]23` was 3.13% (inactive); that for `COc1cccc(S(=O)(=O)Nc2cccc(C(=O)N3CCCCCC3)c2)c1` was -0.51% (inactive); that for `O=C(CCCN1C(=O)c2ccccc2C1=O)Nc1ccc(S(=O)(=O)N2CCCCC2)cc1` was 4.61% (inactive). The value for `O=C(Nc1cccc2c1N(C(=O)c1ccco1)CCC2)c1ccco1` was 25.9% (active); that for `O=C(Cc1ccc(Cl)cc1)NNS(=O)(=O)c1ccc([N+](=O)[O-])cc1` was 275% (active); that for `NC(=O)c1c(NC(=O)C2COc3ccccc3O2)sc2c1CCN(Cc1ccccc1)C2` (stereo unspecified) was 5.35% (inactive). The value for `CCOC(=O)c1sc(=NC(=O)c2cc(OC)c(OC)c(OC)c2)n(C)c1C` was 266% (active); that for `CS(=O)(=O)N(CC(=O)NCCSCc1ccccc1)c1ccccc1` was 7.88% (inactive); that for `CCOc1ccc(S(=O)(=O)n2ccnc2)c2ccccc12` was 12.2% (active). On to `O=C(Nc1ccccc1OC(=O)c1ccccc1)c1ccccc1`, for which the activation is 235% (active). As to `CCC1Oc2ccc(C)cc2N(CC(=O)NCc2cccs2)C1=O` (stereo unspecified), the activation was -5.95% (inactive). As to `CCN1C(=S)SC(=O)C1=C1C=C(C)N(Cc2ccco2)C(C)=C1`, the activation was 8.86% (inactive). The value for `COc1ccc(CNc2nn[nH]n2)cc1OC` was 18.4% (active).

As for `COc1ccccc1C(=O)Oc1ccc2c(c1)O/C(=C\c1ccncc1)C2=O`, the activation was 31.6% (active). The value for `CCCCOc1ccc(C2OC34CCCCC3C(C#N)(C#N)C2(C#N)C(=N)O4)cc1` (stereo unspecified) was 6.95% (inactive); that for `O=C(O)CCNc1cc(N2CCN(C(=O)c3ccco3)CC2)c2noc3c2c1C(=O)c1ccccc1-3` was 3.54% (inactive); that for `O=C(N/N=C/c1c(O)n(-c2ccc(Cl)cn2)c(=O)c2ccccc12)c1ccncc1` was 14.8% (active). The value for `CN1/C(=C\C=C(/C#N)C(=O)Nc2ccccc2F)C(C)(C)c2ccccc21` was 5.14% (inactive); that for `COc1ccc(C(=O)c2sc3nc(-c4ccccc4)ccc3c2N)cc1` was 85.5% (active); that for `N#CC(C#N)=C1C=C2C=C(N3CCCCCC3)CCC2CC1` (stereo unspecified) was 5.58% (inactive). In the case of `CC(=O)C1=C(C)N(CC2CC2)C(=O)N[C@H]1c1ccc(Br)cc1`, the activation was 102% (active). The value for `Cc1ccccc1C1CC(=O)Oc2cc(O)ccc21` (stereo unspecified) was -1.84% (inactive); that for `COC(=O)N1CCN(S(=O)(=O)c2ccc(F)cc2)CC1` was 8.33% (inactive); that for `O=C1CCNc2ccc(-c3ccccc3)cc21` was 7.84% (inactive). The same measure for `CC(C)(C)NC(=O)NC(=O)Cn1ccsc1=N`: 135% (active); for `CCOC(=O)N1CCC(Nc2nc3ccccc3nc2NS(=O)(=O)c2ccc(Cl)cc2)CC1`: 11.1% (inactive). The same measure for `COc1ccc(NC(=O)NS(=O)(=O)c2ccc(C)cc2)cn1`: 7.89% (inactive); for `Cc1c2c(n3c(nc4ccccc43)c1C#N)N(CCN1CCOCC1)CC2`: 10% (inactive); for `CC(=O)c1cccc(Nc2cc(C)nc3ccc(C)cc23)c1`: 25.6% (active). For `COc1ccc(N2CCN(C(=O)Cn3nnc(-c4ccccc4N)n3)CC2)cc1`, the activation was 46.5% (active). The same measure for `COC(=O)[C@@]1(Cc2ccc(OC)cc2)[C@@H]2C(=CC(=O)[C@H]2CC(=O)C(=O)N2CCCC2)CN1C(=O)c1ccccc1`: 36% (active).

On to `CC(=O)Nc1ccc(Nc2c3c4c(cccc4n(C)c2=O)C(=O)c2ccccc2-3)cc1`, for which the activation is 26.1% (active). The same measure for `COc1ccc(/C=C2\SC(=S)N(CCCC(=O)Nc3ccccn3)C2=O)cc1OC`: 9.09% (inactive). In the case of `CCCN(CCC)c1nc2c(C)cccn2c(=O)c1/C=C1/SC(=S)N(Cc2ccco2)C1=O`, the activation was 3.6% (inactive). The same measure for `COC(=O)C(=N/Nc1ccccc1C(=O)OC)/C(C)=N/O`: 35.7% (active); for `CCOC(=O)/C(=C\c1ccc(N2CCC(c3ccccc3)=N2)cc1)C(C)=O`: 8.5% (inactive).

With `CC(C)(C)c1cc[n+](-c2[nH]c(=O)sc2/C=N/NC([S-])=Nc2ccccc2)cc1`, the activation is 5.34% (inactive). The value for `O=C(c1ccccc1Nc1ccc(SC(F)F)cc1)N1CCCCC1` was 5.45% (inactive); that for `CCCCCCCC(=O)Nc1ccc(S(=O)(=O)Nc2nccs2)cc1` was 39.1% (active); that for `NC(=O)c1c(N)sc2c1CCCCC2` was 7.59% (inactive). With `CC1CC(C)CN(S(=O)(=O)N2CCCC(C(=O)NC3CCCCC3)C2)C1` (stereo unspecified), the activation was 219% (active). The same measure for `O=C(COc1ccccc1F)NC1CC1`: 66.3% (active).

In the case of `CC(C)CC[C@@H](O)[C@](C)(O)C1CC[C@@]2(O)C3=CC(=O)[C@@H]4C[C@@H](O)[C@@H](O)C[C@]4(C)C3CC[C@]12C` (stereo partly specified), the activation was 279% (active).

Regarding `Cc1cc(C)n2nc(SCC(=O)N(C)Cc3ccccc3)nc2n1`, the activation was -3.59% (inactive). The same measure for `COc1ccccc1N1C(=O)C2C(C(=O)c3ccccc3)=NN(c3ccccc3)C2C1=O` (stereo unspecified): 11.7% (active); for `Cc1cc(/C=C2\SC(=S)N(C)C2=O)c(C)n1-c1ccccc1O`: 33% (active); for `Cc1c(C(=O)NCc2ccc3c(c2)cc(C)n3C)cccc1[N+](=O)[O-]`: 8.1% (inactive). For `COc1cccc2c1C(=O)c1c(O)c3c(c(O)c1C2=O)CC(O)(C(=O)CO)CC3OC1CC(N(C)C)C(O)C(C)O1` (stereo unspecified), the activation is 211% (active).

For the origin of these results see PubChem BioAssay AID504383 (The Scripps Research Institute Molecular Screening Center, 2011).
